Legend:
[1] = biological target: T1, Steryl-sulfatase (Homo sapiens, UniProt P08842); assay: Reversible inhibition of STS (unknown origin) using 4-MUS as substrate measured over 10 mins by fluorescence assay; conditions: read-out: Ki(app)
T1 sequence (P08842 whole entry): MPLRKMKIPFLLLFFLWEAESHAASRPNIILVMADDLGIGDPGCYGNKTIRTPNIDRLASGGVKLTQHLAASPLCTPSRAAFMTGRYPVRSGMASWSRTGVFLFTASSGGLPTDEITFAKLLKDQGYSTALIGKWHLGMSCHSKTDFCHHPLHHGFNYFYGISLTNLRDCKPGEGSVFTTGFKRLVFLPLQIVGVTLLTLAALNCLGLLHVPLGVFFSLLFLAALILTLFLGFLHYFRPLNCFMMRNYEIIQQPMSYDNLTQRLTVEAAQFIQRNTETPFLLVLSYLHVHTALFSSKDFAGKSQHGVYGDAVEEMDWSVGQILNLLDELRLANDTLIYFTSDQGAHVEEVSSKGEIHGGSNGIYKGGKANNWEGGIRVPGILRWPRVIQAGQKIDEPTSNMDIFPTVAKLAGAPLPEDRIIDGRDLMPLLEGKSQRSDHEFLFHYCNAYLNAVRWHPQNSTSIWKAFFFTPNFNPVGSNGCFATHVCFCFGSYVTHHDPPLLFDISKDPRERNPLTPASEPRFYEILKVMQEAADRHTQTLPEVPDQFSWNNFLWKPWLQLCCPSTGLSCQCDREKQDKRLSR
In short: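 Purified STS at 10 nM final with 200 µM 4-MUS in 0.1 M Tris-HCl pH 7.0 (enzyme stock contained Triton X-100). Eleven inhibitor levels, 5 nM–5 µM, were added from DMSO/buffer. 4-Methylumbelliferone fluorescence (ex 360, em 460 nm) was followed for 10 min at 24 °C, in quadruplicate, with no-enzyme controls. Vi/V0 initial rates were fitted for IC50. K_i^app was the IC50-vs-[E]T intercept at 10–80 nM STS.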

[2] = biological target: T1, Steryl-sulfatase; assay: Inhibition of STS (unknown origin) using 4-MUS as substrate measured over 10 mins by fluorescence assay
In short: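 Purified STS (10 nM final) in 0.1 M Tris-HCl pH 7.0 containing Triton X-100, 4-MUS 200 µM final, and inhibitor at eleven concentrations (5 nM–5 µM). Ex 360/em 460 fluorescence read over 10 min at 24 °C, in quadruplicate, with no-enzyme controls. Vi/V0 from initial rates fit to a slope-factor equation. For tight binders, Ki app is the y-intercept of IC50 vs [E] (10–80 nM).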

| IC50 [2] | SMILES | Ki [1] |
| --- | --- | --- |
| – | C[C@]12CC[C@@H]3c4ccc(O)c(F)c4CC[C@H]3[C@@H]1CC[C@@H]2NS(=O)(=O)c1cccc(C(F)(F)F)c1 | 2.5 nM |
| 8 nM | CC(C)(C)c1ccc(S(=O)(=O)N[C@H]2CC[C@H]3[C@@H]4CCc5c(ccc(O)c5[N+](=O)[O-])[C@H]4CC[C@]23C)cc1 | – |
| 95 nM | C[C@]12CC[C@@H]3c4cc(Br)c(O)cc4CC[C@H]3[C@@H]1CC[C@@H]2NS(=O)(=O)c1cccc(C(F)(F)F)c1 | – |

Reference: ChEMBL document CHEMBL3600382, “A-ring substituted 17β-arylsulfonamides of 17β-aminoestra-1,3,5(10)-trien-3-ol as highly potent reversible inhibitors of steroid sulfatase” (Bioorg Med Chem, 2015)
